Assay results published in ChEMBL document CHEMBL4346684, “Synthesis and structure-bactericidal activity relationships of non-ketolides: 9-Oxime clarithromycin 11,12-cyclic carbonate featured with three-to eight-atom-length spacers at 3-OH” (Eur J Med Chem, 2019).
Converted amounts (≈) assume the structure as drawn.

Assays:
Format in all cases: functional
Streptococcus pneumoniae [1] = assay: Antimicrobial activity against erythromycin-susceptible Streptococcus pneumoniae ATCC 49619 incubated in CAMHB medium for 20 to 24 hrs by two-fold microbroth dilution method
Streptococcus pneumoniae [2] = assay: Antimicrobial activity against mef-encoded erythromycin resistant Streptococcus pneumoniae PU09 incubated in CAMHB medium for 20 to 24 hrs by two-fold microbroth dilution method
Streptococcus pneumoniae [3] = assay: Bactericidal activity against erythromycin-susceptible Streptococcus pneumoniae ATCC 49619 assessed as reduction in colony formation incubated in CAMHB medium for 20 to 24 hrs followed by 24 hrs subculturing in the medium without test compound
Streptococcus pneumoniae [4] = assay: Ratio of MBC to MIC for erythromycin-susceptible Streptococcus pneumoniae ATCC 49619
Streptococcus pneumoniae [5] = assay: Bactericidal activity against mef-encoded erythromycin resistant Streptococcus pneumoniae PU09 assessed as reduction in colony formation incubated in CAMHB medium for 20 to 24 hrs followed by 24 hrs subculturing in the medium without test compound
Streptococcus pneumoniae [6] = assay: Ratio of MBC to MIC for mef-encoded erythromycin resistant Streptococcus pneumoniae PU09
Streptococcus pyogenes [7] = assay: Antimicrobial activity against inducibly erythromycin resistant Streptococcus pyogenes 01-968 expressing i-ermA incubated in CAMHB medium for 20 to 24 hrs by two-fold microbroth dilution method
Streptococcus pyogenes [8] = assay: Bactericidal activity against inducibly erythromycin resistant Streptococcus pyogenes 01-968 expressing i-ermA assessed as reduction in colony formation incubated in CAMHB medium for 20 to 24 hrs followed by 24 hrs subculturing in the medium without test compound
Streptococcus pyogenes [9] = assay: Ratio of MBC to MIC for inducibly erythromycin resistant Streptococcus pyogenes 01-968 expressing i-ermA
Staphylococcus aureus [10] = assay: Antimicrobial activity against constitutively erythromycin resistant and methicillin resistant Staphylococcus aureus PU20 expressing c-ermC incubated in CAMHB medium for 20 hrs by two-fold microbroth dilution method; settings: PU20, 20 h
In short: (§1)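 Purified fresh Staphylococcus isolate at about 5×10^5 CFU/ml final in CAMHB, 35 °C for 20 h. Each run included ATCC strains and reference antibiotics as QC, plus an antibiotic-free growth control.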

Staphylococcus aureus [11] = assay: Antimicrobial activity against inducibly erythromycin-resistant and methicillin resistant Staphylococcus aureus PU32 expressing i-ermA incubated in CAMHB medium for 20 hrs by two-fold microbroth dilution method; settings: PU32, 20 h; in short: as §1
Staphylococcus aureus [12] = assay: Bactericidal activity against inducibly erythromycin-resistant and methicillin resistant Staphylococcus aureus PU32 expressing i-ermA assessed as reduction in colony formation incubated in CAMHB medium for 20 hrs followed by 24 hrs subculturing in the medium without test compound
Staphylococcus aureus [13] = assay: Ratio of MBC to MIC for inducibly erythromycin-resistant and methicillin resistant Staphylococcus aureus PU32 expressing i-ermA
Haemophilus influenzae [14] = assay: Antimicrobial activity against azithromycin-susceptible Haemophilus influenzae ATCC 49247 incubated in HTM broth medium for 20 to 24 hrs by two-fold microbroth dilution method
Haemophilus influenzae [15] = assay: Bactericidal activity against azithromycin-susceptible Haemophilus influenzae ATCC 49247 assessed as reduction in colony formation incubated in HTM broth medium for 20 to 24 hrs followed by 24 hrs subculturing in the medium without test compound
Haemophilus influenzae [16] = assay: Ratio of MBC to MIC for azithromycin-susceptible Haemophilus influenzae ATCC 49247
Staphylococcus aureus [17] = assay: Bactericidal activity against constitutively erythromycin resistant and methicillin-resistant Staphylococcus aureus PU20 expressing c-ermC assessed as reduction in colony formation incubated in CAMHB medium for 20 hrs followed by 24 hrs subculturing in the medium without test compound
Streptococcus pneumoniae [18] = assay: Antimicrobial activity against constitutively erythromycin resistant Streptococcus pneumoniae PU27 expressing c-erm incubated in CAMHB medium for 20 to 24 hrs by two-fold microbroth dilution method
In short: (§2)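 Purified fresh Streptococcus isolate at about 5×10^5 CFU/ml final in CAMHB with 5% horse serum, 35 °C for 20–24 h. […] Each run included ATCC strains and reference antibiotics as QC, plus an antibiotic-free growth control.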

Streptococcus pyogenes [19] = assay: Antimicrobial activity against constitutively erythromycin resistant Streptococcus pyogenes A2 expressing c-erm incubated in CAMHB medium for 20 to 24 hrs by two-fold microbroth dilution method; in short: as §2
Streptococcus pyogenes [20] = assay: Antimicrobial activity against erythromycin-susceptible Streptococcus pyogenes A3 incubated in CAMHB medium for 20 to 24 hrs by two-fold microbroth dilution method
Staphylococcus aureus [21] = assay: Antimicrobial activity against erythromycin-susceptible Staphylococcus aureus ATCC 29213 incubated in CAMHB medium for 20 hrs by two-fold microbroth dilution method; settings: ATCC 29213, 20 h
In short: (§3)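 Clinical isolates and ATCC strains, purified by plate activation and used fresh; inoculum about 5×10^5 CFU/ml final. Grown in CAMHB at 35 °C for 20 h.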

Staphylococcus aureus [22] = assay: Antimicrobial activity against inducibly erythromycin-resistant Staphylococcus aureus PU32 expressing i-ermA incubated in CAMHB medium for 20 hrs by two-fold microbroth dilution method; settings: PU32, 20 h
In short: (§4)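 Purified fresh Staphylococcus isolate at about 5×10^5 CFU/ml final in CAMHB, 35 °C for 20 h. […] Each run included ATCC strains and reference antibiotics as QC, plus an antibiotic-free growth control.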

Staphylococcus aureus [23] = assay: Antimicrobial activity against constitutively erythromycin resistant Staphylococcus aureus PU20 expressing c-ermC incubated in CAMHB medium for 20 hrs by two-fold microbroth dilution method; settings: PU20, 20 h; in short: as §4
Staphylococcus aureus [24] = assay: Antimicrobial activity against inducibly erythromycin resistant Staphylococcus aureus PU64 expressing i-ermA incubated in CAMHB medium for 20 hrs by two-fold microbroth dilution method; settings: PU64, 20 h; in short: as §4
[25] = system: Staphylococcus epidermidis; assay: Antimicrobial activity against Staphylococcus epidermidis E1 incubated in CAMHB medium for 20 hrs by two-fold microbroth dilution method; settings: E1, 20 h; in short: as §3

Row | SMILES | MIC (Streptococcus pneumoniae [1]) | MIC (Streptococcus pneumoniae [2]) | MBC (Streptococcus pneumoniae [3]) | Ratio (Streptococcus pneumoniae [4]) | MBC (Streptococcus pneumoniae [5]) | Ratio (Streptococcus pneumoniae [6]) | MIC (Streptococcus pyogenes [7]) | MBC (Streptococcus pyogenes [8]) | Ratio (Streptococcus pyogenes [9]) | MIC (Staphylococcus aureus [10]) | MIC (Staphylococcus aureus [11]) | MBC (Staphylococcus aureus [12]) | Ratio (Staphylococcus aureus [13]) | MIC (Haemophilus influenzae [14]) | MBC (Haemophilus influenzae [15]) | Ratio (Haemophilus influenzae [16]) | MBC (Staphylococcus aureus [17]) | other results
1 | CC[C@H]1OC(=O)[C@H](C)[C@@H](OC(=O)NCCCCc2cccnc2)[C@H](C)[C@@H](O[C@@H]2O[C@H](C)C[C@H](N(C)C)[C@H]2O)[C@](C)(OC)C[C@@H](C)/C(=N\OC)[C@H](C)[C@H]2OC(=O)O[C@@]21C | 0.5 µg/mL (≈ 0.609 µM) | 8 µg/mL (≈ 9.74 µM) | 2 µg/mL (≈ 2.44 µM) | 4 | 8 µg/mL (≈ 9.74 µM) | 1 | 128 µg/mL (≈ 156 µM) | 128 µg/mL (≈ 156 µM) | 1 | > 256 µg/mL | 32 µg/mL (≈ 39 µM) | > 256 µg/mL | >8 | 256 µg/mL (≈ 312 µM) | 256 µg/mL (≈ 312 µM) | 1 |  | 
2 | CC[C@H]1OC(=O)[C@H](C)[C@@H](OC(=O)CCNCCCc2cccnc2)[C@H](C)[C@@H](O[C@@H]2O[C@H](C)C[C@H](N(C)C)[C@H]2O)[C@](C)(OC)C[C@@H](C)/C(=N\OC)[C@H](C)[C@H]2OC(=O)O[C@@]21C | 1 µg/mL (≈ 1.2 µM) | 2 µg/mL (≈ 2.4 µM) | 8 µg/mL (≈ 9.58 µM) | 8 | 4 µg/mL (≈ 4.79 µM) | 2 | 0.5 µg/mL (≈ 0.599 µM) | > 4 µg/mL | >8 | 256 µg/mL (≈ 307 µM) | 32 µg/mL (≈ 38.3 µM) | > 256 µg/mL | >8 | 256 µg/mL (≈ 307 µM) | 256 µg/mL (≈ 307 µM) | 1 | > 256 µg/mL | 
3 | CC[C@H]1OC(=O)[C@H](C)[C@@H](OC(=O)NCCCc2ccc3c(c2)c(=O)c(C(=O)O)cn3C2CC2)[C@H](C)[C@@H](O[C@@H]2O[C@H](C)C[C@H](N(C)C)[C@H]2O)[C@](C)(OC)C[C@@H](C)/C(=N\OC)[C@H](C)[C@H]2OC(=O)O[C@@]21C | 1 µg/mL (≈ 1.04 µM) | 2 µg/mL (≈ 2.09 µM) | 2 µg/mL (≈ 2.09 µM) | 2 | 8 µg/mL (≈ 8.36 µM) | 4 | 4 µg/mL (≈ 4.18 µM) | 8 µg/mL (≈ 8.36 µM) | 2 | 256 µg/mL (≈ 267 µM) | 32 µg/mL (≈ 33.4 µM) | > 256 µg/mL | >8 | 256 µg/mL (≈ 267 µM) | 256 µg/mL (≈ 267 µM) | 1 | > 256 µg/mL | 
4 | CC[C@H]1OC(=O)[C@H](C)[C@@H](OC(=O)NCC#Cc2cccnc2)[C@H](C)[C@@H](O[C@@H]2O[C@H](C)C[C@H](N(C)C)[C@H]2O)[C@](C)(OC)C[C@@H](C)/C(=N\OC)[C@H](C)[C@H]2OC(=O)O[C@@]21C | 0.03 µg/mL (≈ 0.0374 µM) | 0.5 µg/mL (≈ 0.623 µM) | 0.062 µg/mL (≈ 0.0772 µM) | 2 | 2 µg/mL (≈ 2.49 µM) | 4 | 1 µg/mL (≈ 1.25 µM) | 4 µg/mL (≈ 4.98 µM) | 4 | > 256 µg/mL | 16 µg/mL (≈ 19.9 µM) | > 128 µg/mL | >8 | > 256 µg/mL |  |  |  | 
5 | C=CCO/N=C1\[C@H](C)C[C@@](C)(OC)[C@H](O[C@@H]2O[C@H](C)C[C@H](N(C)C)[C@H]2O)[C@@H](C)[C@H](O)[C@@H](C)C(=O)O[C@H](CC)[C@@]2(C)OC(=O)O[C@@H]2[C@H]1C | 8 µg/mL (≈ 11.9 µM) | 16 µg/mL (≈ 23.9 µM) |  |  |  |  |  |  |  |  |  |  |  |  |  |  |  | MIC (Streptococcus pneumoniae [18]): 128 µg/mL (≈ 191 µM); MIC (Streptococcus pyogenes [19]): 128 µg/mL (≈ 191 µM); MIC (Streptococcus pyogenes [20]): 16 µg/mL (≈ 23.9 µM); MIC (Staphylococcus aureus [21]): 128 µg/mL (≈ 191 µM); MIC (Staphylococcus aureus [22]): > 256 µg/mL; MIC (Staphylococcus aureus [23]): > 256 µg/mL; MIC (Staphylococcus aureus [24]): > 256 µg/mL; MIC [25]: > 256 µg/mL
